In ChEMBL document CHEMBL5338743, “Identification of a Selective SCoR2 Inhibitor That Protects Against Acute Kidney Injury” (J Med Chem, 2023):
The source made the active and inactive calls. No cut-off for these calls is given here.

Assays:
[1] = target: T1, Aldo-keto reductase family 1 member A1 (Homo sapiens) (UniProt P14550); experiment: Binding affinity to C-terminal 6His-tagged human recombinant SCoR2 AKR1A1 expressed in Escherichia coli BL21-CodonPlus competent cells assessed as thermal stability by measuring melting temperature at +/- 250 uM preincubated for 15 mins with NADP+ followed by compound addition and measured after 30 mins by SYPRO orange dye based DSF analysis (reference value: 51.4 degreeC)
T1 sequence (whole entry): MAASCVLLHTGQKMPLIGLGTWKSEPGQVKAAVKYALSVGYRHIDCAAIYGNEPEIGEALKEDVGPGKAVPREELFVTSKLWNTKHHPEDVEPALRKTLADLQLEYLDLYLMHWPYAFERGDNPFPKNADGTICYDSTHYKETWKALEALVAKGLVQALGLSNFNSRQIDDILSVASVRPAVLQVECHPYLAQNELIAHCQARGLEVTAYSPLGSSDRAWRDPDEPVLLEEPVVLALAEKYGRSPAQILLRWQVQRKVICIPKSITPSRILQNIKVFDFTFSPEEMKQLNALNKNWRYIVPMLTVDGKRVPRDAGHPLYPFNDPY
Outline: (§1)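 5 μM protein with or without 250 μM NADPH or NADP⁺ and 250 μM inhibitor; cofactor preincubated 15 min, then inhibitor 30 min at room temperature. 10X SYPRO Orange added; temperature ramped 25–70°C in 0.3°C steps. DMSO-matched controls (1%); duplicates.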

[2] = target: T1, Aldo-keto reductase family 1 member A1 (Homo sapiens); experiment: Binding affinity to C-terminal 6His-tagged human recombinant SCoR2 AKR1A1 expressed in Escherichia coli BL21-CodonPlus competent cells assessed as melting temperature at +/- 250 uM incubated for 45 mins by SYPRO orange dye based DSF analysis (reference value: 48.3 degreeC); outline: as §1
Mus musculus [3] = experiment: In vivo inhibition of SCoR2 in C57BL/6J mouse assessed as reduction in SNO-CoA metabolic activity in brain at 120 mg/kg body weight, ip administered as single dose into abdomen measured after 18 hrs; format: functional, organism-based
Outline: (§2)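 Single i.p. injection into the mouse abdomen, DMSO vehicle; organs collected 18 h later. Tissues homogenized in 50 mM phosphate pH 7.0, 150 mM NaCl, EDTA/DTPA, then clarified; lysate started reactions with 200 μM SNO-CoA and 100 μM NADPH, 2 min, NADPH loss monitored, in triplicate. Compared with vehicle and SCoR2−/− kidneys.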

Mus musculus [4] = experiment: In vivo inhibition of SCoR2 in C57BL/6J mouse assessed as reduction in SNO-CoA metabolic activity in spleen at 120 mg/kg body weight, ip administered as single dose into abdomen measured after 18 hrs; format: functional, organism-based; outline: as §2
Mus musculus [5] = experiment: In vivo inhibition of SCoR2 in C57BL/6J mouse assessed as reduction in SNO-CoA metabolic activity in lung at 120 mg/kg body weight, ip administered as single dose into abdomen measured after 18 hrs; format: functional, organism-based; outline: as §2
Mus musculus [6] = experiment: In vivo inhibition of SCoR2 in C57BL/6J mouse assessed as reduction in SNO-CoA metabolic activity in liver at 120 mg/kg body weight, ip administered as single dose into abdomen measured after 18 hrs; format: functional, organism-based; outline: as §2
Mus musculus [7] = experiment: In vivo inhibition of AKR1B1 in mouse assessed as reduction in methyl glyoxylate metabolic activity in kidneys at 120 mg/kg body weight, ip administered as single dose into abdomen measured after 18 hrs; format: functional, organism-based
[8] = In vivo inhibition of SCoR2 in C57BL/6J mouse assessed as reduction in SNO-CoA metabolic activity in kidneys at 120 mg/kg body weight, ip administered as single dose into abdomen measured after 18 hrs relative to control; format: functional; outline: as §2
Homo sapiens = organism: Homo sapiens; experiment: Selectivity index, ratio of IC50 for inhibition of human recombinant AKR1B1 expressed in Escherichia coli BL21-CodonPlus competent cells to IC50 for inhibition of human recombinant SCoR2 expressed in Escherichia coli BL21-CodonPlus competent cells
Outline: (§3)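 Purified enzyme at 200 nM (SCoR2 with 100 μM SNO-CoA; AKR1B1 with 100 μM methylglyoxylate) in 50 mM phosphate pH 7.0 with serial inhibitor dilutions; started with 100 μM NADPH, 2 min. Rate from 340 nm decrease, normalized to 20 nM protein activity; IC50 fitted, n=3. Selectivity taken as AKR1B1/SCoR2 IC50 ratio.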

[9] = target: Aldo-keto reductase family 1 member B1 (Homo sapiens, UniProt P15121); experiment: Inhibition of C-terminal 6His-tagged human recombinant AKR1B1 expressed in Escherichia coli BL21-CodonPlus competent cells using methyl glyoxylate as substrate incubated for 2 mins in presence of NADPH; outline: as §3
[10] = target: T2, Aldo-keto reductase family 1 member A1 (Homo sapiens, UniProt P14550); experiment: Inhibition of C-terminal 6His-tagged human recombinant SCoR2 AKR1A1 expressed in Escherichia coli BL21-CodonPlus competent cells using SNO-CoA as substrate incubated for 2 mins in presence of NADPH; outline: as §3
T2 sequence (P14550 whole entry): T1 sequence (whole entry)

Kidney = experiment: Effect on SCoR2 protein expression in kidney of ischemia/reperfusion induced acute kidney injury mouse model at 120 mg/kg, ip pretreated for 18 hrs followed by kidney injury surgery and measured after 24 hrs by Western blot analysis; format: functional, organism-based; conditions: time 42.0 hrs
Outline: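 Mice given 120 mg/kg i.p. 18 h before I/R surgery; kidneys collected 24 h post-surgery. SCoR2 protein measured by western blot (4–20% gels, overnight primary antibody at 4°C, HRP secondary, ECL) and quantified; n=6, DMSO controls.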

Mus musculus [11] = experiment: Protection against ischemia/reperfusion induced acute kidney injury in mouse assessed as reduction in blood urea nitrogen level at 120 mg/kg, ip pretreated for 18 hrs followed by kidney injury surgery and measured after 24 hrs; format: functional, organism-based; conditions: time 42.0 hrs
Outline: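 Male mice (9–11 weeks, 25–28 g) given i.p. dose 18 h before ischemia–reperfusion AKI surgery under isoflurane; serum taken 24 h after reperfusion. Creatinine and BUN measured by a clinical laboratory; DMSO-treated controls.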

[12] = Renal toxicity in mouse assessed as effect on anatomy of medulla at 120 mg/kg, ip treated for 18 hrs under basal conditions by H and E staining based analysis; format: organism-based; conditions: in vivo
Outline: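 Sham-operated mice given 120 mg/kg i.p. or vehicle; kidney cortex and medulla examined by H&E staining.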

Mus musculus [13] = experiment: Protection against ischemia/reperfusion induced acute kidney injury in mouse assessed as reduction in tubular lysis at 120 mg/kg, ip pretreated for 18 hrs followed by kidney injury surgery and measured after 24 hrs by H and E staining based analysis; format: functional, organism-based; conditions: time 42.0 hrs
Outline: (§4)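 Mice dosed i.p. 120 mg/kg 18 h before I/R surgery, kidneys harvested 24 h later, H&E-stained. Tubular lysis, brush-border loss and luminal debris scored 0–2 over more than five fields per animal; n=5 mice per group, vehicle controls.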

Mus musculus [14] = experiment: Protection against ischemia/reperfusion induced acute kidney injury in mouse assessed as reduction in loss of brush borders at 120 mg/kg, ip pretreated for 18 hrs followed by kidney injury surgery and measured after 24 hrs by H and E staining based analysis; format: functional, organism-based; conditions: time 42.0 hrs; outline: as §4
Mus musculus [15] = experiment: Protection against ischemia/reperfusion induced acute kidney injury in mouse assessed as reduction in sloughed debris in the tubular lumen at 120 mg/kg, ip pretreated for 18 hrs followed by kidney injury surgery and measured after 24 hrs by H and E staining based analysis; format: functional, organism-based; conditions: time 42.0 hrs; outline: as §4
Mus musculus [16] = experiment: Protection against ischemia/reperfusion induced acute kidney injury in mouse assessed as reduction in PKM2 activity in kidney at 120 mg/kg, ip pretreated for 18 hrs followed by kidney injury surgery and measured after 24 hrs by colorimetric pyruvate kinase activity assay; conditions: time 42.0 hrs

## O=C1NC(=O)C2(N1)c1ccccc1-c1ccc(C3CC3)cc12 (stereo not drawn)
[1]
  Tm: 54.4 °C
[2]
  Tm: 46.6 °C
Mus musculus [3]
  inhibition: inactive
Mus musculus [4]
  inhibition: Active
Mus musculus [5]
  inhibition: Active
Mus musculus [6]
  inhibition: Active
Mus musculus [7]
  inhibition: inactive
[8]
  inhibition in vivo at 120 mg/kg: 80%
Homo sapiens
  Ratio IC50: 9.7
[9]
  IC50: 903 nM
[10]
  IC50: 93 nM
Kidney
  Activity: inactive
Mus musculus [11]
  Activity: Active
[12]
  Activity: Non-Toxic
Mus musculus [13]
  Activity: Active
Mus musculus [14]
  Activity: Active
Mus musculus [15]
  Activity: Active
Mus musculus [16]
  Activity: Active
